From PubChem BioAssay
Sampled rows, rich in hits. Any-hit rate of the full collection: about 1.1%.
ERp5 block – inhibitors of ERp5-driven insulin aggregation, primary screen, biochemical, turbidity, absorbance 650 nm, single point | AID 651711, 2012 | Protein disulfide-isomerase A6 (Homo sapiens), Q15084 | 90 min | hit rate 0.05% among 350,000 | inhibition, % at 9.99 µM;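 active means mean replicate inhibition above about 25%, with every replicate also reaching it, limit read from the data, passing the limit was not always enough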
Rin1-Abl PPI inh – inhibitors of Rin1-Abl protein binding, primary screen, biochemical, TR-FRET; AID 588664, 2011; Tyrosine-protein kinase ABL1 (Homo sapiens) + Ras and Rab interactor 1 (Homo sapiens), …; hit rate 0.4% among 360,000; inhibition, % at 7.35 µM; in the data active means inhibition above about 5%, passing the limit was not always enough
CAL PDZ FP-1 – untagged CAL PDZ binding inhibitors, primary screen, biochemical, fluorescence polarization, HTS | Golgi-associated PDZ and coiled-coil motif-containing protein (Homo sapiens), Q9HD26 | purified CAL PDZ, TMR-peptide fluorescence polarization, 1 h | inhibition, % at 24.9 µM | hit rate 0.92% among 300,000 | AID 602252, 2012;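 active means mean inhibition of at least 30% with at least half of replicates also reaching 30%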;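 further: 0% = DMSO neutral control and 100% = excess unlabeled competitor peptide PRC23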
ERAP1 HTS inh – human ERAP1 aminopeptidase inhibitors, primary screen, biochemical, single point, plate reader; AID 652197, 2013; Endoplasmic reticulum aminopeptidase 1 (Homo sapiens), Q9NZ08; inhibition, % at 10.7 µM; recombinant ERAP1, Leu-AMC fluorescence, 60 min; hit rate 0.15% among 340,000;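 active means mean replicate inhibition of at least 30%, or all replicates individually reaching that 30% level; inactive means mean below 30% and not every replicate reaching it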;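 further: 0% = neutral control wells and 100% = L-leucinethiol positive control wells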
Target sequence (Q9NZ08 whole entry, looked up): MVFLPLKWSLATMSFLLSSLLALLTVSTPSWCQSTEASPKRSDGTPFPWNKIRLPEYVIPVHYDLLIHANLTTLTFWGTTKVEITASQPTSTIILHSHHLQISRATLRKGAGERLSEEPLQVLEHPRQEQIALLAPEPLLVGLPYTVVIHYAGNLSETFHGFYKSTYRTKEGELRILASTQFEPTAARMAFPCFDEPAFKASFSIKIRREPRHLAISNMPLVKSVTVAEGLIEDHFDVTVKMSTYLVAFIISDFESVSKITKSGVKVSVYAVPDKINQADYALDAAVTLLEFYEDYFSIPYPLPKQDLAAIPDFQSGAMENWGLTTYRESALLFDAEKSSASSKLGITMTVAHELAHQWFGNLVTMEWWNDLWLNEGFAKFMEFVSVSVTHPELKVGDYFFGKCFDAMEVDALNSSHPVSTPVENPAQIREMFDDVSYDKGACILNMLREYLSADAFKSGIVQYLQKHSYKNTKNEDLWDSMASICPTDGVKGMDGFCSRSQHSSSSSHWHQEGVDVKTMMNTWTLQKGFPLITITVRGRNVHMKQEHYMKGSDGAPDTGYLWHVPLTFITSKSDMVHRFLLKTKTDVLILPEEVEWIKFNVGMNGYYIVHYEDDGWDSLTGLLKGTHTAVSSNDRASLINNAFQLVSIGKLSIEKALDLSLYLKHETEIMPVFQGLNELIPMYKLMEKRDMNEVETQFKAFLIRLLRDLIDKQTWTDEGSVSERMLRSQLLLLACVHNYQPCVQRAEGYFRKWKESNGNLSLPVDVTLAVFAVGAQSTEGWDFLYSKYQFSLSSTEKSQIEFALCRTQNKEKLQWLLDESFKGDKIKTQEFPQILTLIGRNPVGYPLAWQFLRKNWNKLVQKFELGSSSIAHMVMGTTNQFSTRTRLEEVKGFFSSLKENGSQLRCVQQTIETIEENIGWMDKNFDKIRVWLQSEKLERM
CAL PDZ FP-2 – CAL PDZ peptide-binding inhibitors, primary screen, biochemical, fluorescence polarization, Cer-tagged CAL PDZ, HTS. hit rate 0.02% among 330,000. AID 504414, 2011. purified CAL PDZ, TMR-peptide fluorescence polarization, 1 h. inhibition, % at 20 µM;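 active means highest replicate inhibition of at least 40%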;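 further: plate controls were DMSO neutral control wells for no effect and unlabeled competitor peptide control wells for full effect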
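Material: tagged CAL PDZ domain; buffer or medium: 25 mM sodium phosphate pH 7.4, 150 mM NaCl, TCEP, IgG, Thesit; compound dosing: single point, 20 µM; schedule: 1 h incubation at room temperature before polarization reading; measured by: FP readout, S and P plane fluorescence; read-out basis: percent inhibition from loss of millipolarization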
PDI turbidity – inhibitors of human PDI, primary screen, biochemical, turbidity, single point, plate reader | Protein disulfide-isomerase (Homo sapiens), P07237 | inhibition, % at 10 µM | hit rate 0.052% among 350,000 | PDI insulin aggregation turbidity, A650, 90 min;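 active means mean inhibition across replicates of 30% or more, whatever share of single replicates reach that level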
* = called active by the depositor.

What do the screens show for `CC(=O)N1c2ccc(S(=O)(=O)NCC3CCC(C(=O)NCc4ccc(C)cc4)CC3)cc2CC1C` (centres undefined)?
ERp5 block: 1; Rin1-Abl PPI inh: 2; ERAP1 HTS inh: -1; CAL PDZ FP-2: -1; PDI turbidity: -1

How did CCC(=O)Nc1ccc2c(c1)C(=O)N(C)[C@@H]1CC[C@@H](CC(=O)NCC3CC3)O[C@@H]1CO2 do in these assays?
ERp5 block: 48*; ERAP1 HTS inh: -1

What do the screens show for `O=C(CN1CCC(n2nnc3cc(C(F)(F)F)ccc32)CC1)Nc1ccc2c(c1)CCC2`?
Rin1-Abl PPI inh: 0; CAL PDZ FP-1: -2; CAL PDZ FP-2: 1; PDI turbidity: 1

Results for COc1ccc(C2NCCc3cc(OC)c(OC)cc32)cc1OC (centres undefined) ?
Rin1-Abl PPI inh: -2; CAL PDZ FP-1: 60*; CAL PDZ FP-2: 1; PDI turbidity: 2

How did CC(=O)N1CCCc2cc(S(=O)(=O)N3CCN(C4CCCCC4)CC3)ccc21 do in these assays?
Rin1-Abl PPI inh: 1; CAL PDZ FP-1: -7; PDI turbidity: 3

How did O=C1c2ccccc2C(=O)C12OC2c1ccc(Cl)cc1Cl (centres undefined) do in these assays?
ERp5 block: -16; Rin1-Abl PPI inh: 7.2*; CAL PDZ FP-1: -1; ERAP1 HTS inh: -1; CAL PDZ FP-2: 0; PDI turbidity: -2

What do the screens show for `CCCNC(=O)N[C@@H]1C=C[C@@H](CC(=O)NC2CCC2)O[C@@H]1CO`?
ERp5 block: 8; ERAP1 HTS inh: 3

How did C[C@@H]1CCCCO[C@@H](CN(C)CC2CC2)[C@@H](C)CN([C@H](C)CO)C(=O)c2cc(NC(=O)NC3CCCCC3)ccc2O1 do in these assays?
ERp5 block: -4; ERAP1 HTS inh: 2

Results for N#Cc1c(NC(=O)c2ccc(Br)o2)n(-c2ccccc2)c2nc3ccccc3nc12 ?
ERp5 block: 21; Rin1-Abl PPI inh: 7.7*; CAL PDZ FP-1: -1; ERAP1 HTS inh: -10; CAL PDZ FP-2: 0; PDI turbidity: 11

What do the screens show for `CN(CC(=O)Nc1cccc(F)c1)C(=O)c1ccc2c(=O)n3c(nc2c1)CCC3`?
ERp5 block: -4; Rin1-Abl PPI inh: -1; CAL PDZ FP-1: -4; ERAP1 HTS inh: -1; CAL PDZ FP-2: -1; PDI turbidity: 2

Results for CN(C)Cc1cc(C(C)(C)C)cc(N2CCOCC2)c1O ?
ERp5 block: -2; Rin1-Abl PPI inh: 0; CAL PDZ FP-1: 89*; ERAP1 HTS inh: 1; CAL PDZ FP-2: 0; PDI turbidity: -6

How did CNC[C@H]1Oc2ccc(N(C)C)cc2CC(=O)N([C@H](C)CO)C[C@H]1C do in these assays?
ERp5 block: 0; ERAP1 HTS inh: -3

What do the screens show for `COc1ccc(/C=N/NC(=O)c2cccc(O)c2)cc1Cn1nc(C)c([N+](=O)[O-])c1C`?
ERp5 block: -1; Rin1-Abl PPI inh: -2; CAL PDZ FP-1: 53*; ERAP1 HTS inh: -4; CAL PDZ FP-2: -2; PDI turbidity: -2

What do the screens show for `Cc1ccc(-c2nc3c(c(=O)[nH]c(=O)n3Cc3ccccc3)n2C)o1`?
ERp5 block: 7; Rin1-Abl PPI inh: 3; CAL PDZ FP-1: 31*; ERAP1 HTS inh: 3; CAL PDZ FP-2: -2; PDI turbidity: -4

How did CN(C)C(=O)c1cccc(-c2ccc([C@@H]3[C@@H](CO)N4CCCCN(CC5CCOCC5)C[C@H]34)cc2)c1 do in these assays?
ERp5 block: 2; ERAP1 HTS inh: 2

What do the screens show for `Fc1ccc(Cn2c(-c3cscn3)nc3ccccc32)c(Cl)c1`?
Rin1-Abl PPI inh: -2; CAL PDZ FP-1: -4; PDI turbidity: -2

Results for C/C=C/c1ccc2c(c1)O[C@@H](CN(C)C(=O)COC)[C@@H](C)CN([C@@H](C)CO)S2(=O)=O ?
ERAP1 HTS inh: 2

What do the screens show for `COC(=O)C(C(=O)OC)[C@@H]1C=C[C@H](C[N+](=O)[O-])N(C(C)=O)C1`?
ERp5 block: -2; Rin1-Abl PPI inh: -2; CAL PDZ FP-1: -3; ERAP1 HTS inh: -3; CAL PDZ FP-2: -1; PDI turbidity: -5
